Experimental data as given in paper PMC12594201 (Proteins, 2025).

What was measured:
β‐clamp [1] = biological target: T1, β‐clamp (Escherichia coli, UniProt P0A988); experiment: Calculated fraction of β‐clamp bound / saturation level; format: binding, E. coli; details: NMR titration, 200 μM β‐clamp with up to 800 μM peptide
Procedure, shortened: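 Fraction of β-clamp bound computed from the quadratic single-site equation using total protein concentration, total ligand concentration and K_D. […]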

β‐clamp [2] = biological target: T1, β‐clamp; details: literature values; ref [34], [35]; cited from earlier work

T1 sequence (P0A988 whole entry): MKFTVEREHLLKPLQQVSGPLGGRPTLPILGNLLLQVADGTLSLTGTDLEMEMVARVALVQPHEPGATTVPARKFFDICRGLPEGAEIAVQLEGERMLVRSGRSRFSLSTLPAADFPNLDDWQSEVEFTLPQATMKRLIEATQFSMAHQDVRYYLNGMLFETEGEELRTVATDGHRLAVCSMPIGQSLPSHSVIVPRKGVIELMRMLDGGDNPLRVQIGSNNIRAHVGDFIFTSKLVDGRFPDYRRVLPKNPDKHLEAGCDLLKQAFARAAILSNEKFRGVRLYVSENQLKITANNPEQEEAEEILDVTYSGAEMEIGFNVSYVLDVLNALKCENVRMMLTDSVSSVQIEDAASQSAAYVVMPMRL

For NH3 ^+‐GWLDPQMERQLVLGL‐COO^— [pol IV*], the “saturation level of β‐clamp” value (β‐clamp [1]) is listed as greater than 98% and the Kd (β‐clamp [2]) is listed as 2 to 8 µM.
